Source: ChEMBL document CHEMBL1938394, “Time-dependent slowly-reversible inhibition of monoamine oxidase A by N-substituted 1,2,3,6-tetrahydropyridines” (Bioorg Med Chem, 2011)

Assays:
[1] = target: T1, Amine oxidase [flavin-containing] A (Homo sapiens, UniProt P21397); test: Inhibition of human recombinant MAOA expressed in insect cells using kynuramine substrate after 60 mins
T1 sequence (P21397 whole entry): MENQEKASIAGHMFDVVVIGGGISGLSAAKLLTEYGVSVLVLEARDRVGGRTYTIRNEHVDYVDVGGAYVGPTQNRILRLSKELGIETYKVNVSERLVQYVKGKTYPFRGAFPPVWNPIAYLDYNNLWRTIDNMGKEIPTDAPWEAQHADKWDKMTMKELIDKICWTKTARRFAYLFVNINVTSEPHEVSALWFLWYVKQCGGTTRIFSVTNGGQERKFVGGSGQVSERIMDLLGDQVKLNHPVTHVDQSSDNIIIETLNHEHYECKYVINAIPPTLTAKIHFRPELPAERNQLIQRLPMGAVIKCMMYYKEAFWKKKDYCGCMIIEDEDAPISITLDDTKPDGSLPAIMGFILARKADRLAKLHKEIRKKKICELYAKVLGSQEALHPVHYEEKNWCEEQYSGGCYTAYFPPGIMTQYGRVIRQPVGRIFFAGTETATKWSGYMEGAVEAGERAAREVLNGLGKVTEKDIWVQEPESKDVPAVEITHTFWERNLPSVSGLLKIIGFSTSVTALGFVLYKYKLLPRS

[2] = target: T2, Amine oxidase [flavin-containing] B (Homo sapiens, UniProt P27338); test: Inhibition of human recombinant MAOB expressed in insect cells using benzylamine hydrochloride as substrate after 30 mins
T2 sequence (P27338 whole entry): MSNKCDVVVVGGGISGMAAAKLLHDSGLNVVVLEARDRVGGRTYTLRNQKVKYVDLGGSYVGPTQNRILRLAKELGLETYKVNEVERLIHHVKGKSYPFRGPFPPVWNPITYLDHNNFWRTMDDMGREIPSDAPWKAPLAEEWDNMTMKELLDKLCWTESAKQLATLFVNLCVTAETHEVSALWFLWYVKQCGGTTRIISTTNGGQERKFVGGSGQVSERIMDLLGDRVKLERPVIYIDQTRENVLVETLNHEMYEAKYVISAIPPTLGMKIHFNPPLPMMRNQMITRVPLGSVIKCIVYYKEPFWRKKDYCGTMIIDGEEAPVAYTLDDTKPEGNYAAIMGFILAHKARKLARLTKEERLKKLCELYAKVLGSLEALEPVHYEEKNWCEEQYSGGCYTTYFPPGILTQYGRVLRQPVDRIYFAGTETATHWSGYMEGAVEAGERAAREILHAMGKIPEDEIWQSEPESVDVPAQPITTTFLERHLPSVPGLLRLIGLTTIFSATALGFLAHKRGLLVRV
How it was run: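 Human recombinant MAO-B (0.01 mg/mL) in 0.1 M isotonic phosphate buffer pH 7.4, inhibitor 0–7000 µM, benzylamine 1000 µM final, 30 min at 37 °C. Stopped with perchloric acid; benzaldehyde measured by reverse-phase HPLC with UV 254 nm. IC50 from sigmoidal log dose–response fit; triplicate, mean ± SD.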

Homo sapiens = species on record: Homo sapiens; test: Selectivity index, ratio of IC50 for human recombinant MAOB to IC50 for human recombinant MAOA
How it was run: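 MAO-A (0.005 mg/mL; 150 μM kynuramine, 60 min, 37 °C, […]) and MAO-B (0.01 mg/mL; 1000 μM benzylamine, 30 min, 37 °C, perchloric acid stop, benzaldehyde by HPLC-UV at 254 nm) in isotonic 0.1 M phosphate pH 7.4. Inhibitor 0–7000 μM. IC50s from sigmoidal log curves in triplicate. SI = MAO-B IC50 / MAO-A IC50.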

[3] = target: T1, Amine oxidase [flavin-containing] A; test: Noncompetitive inhibition of human recombinant MAO-A assessed as dissociation constant for enzyme-inhibitor complex by Lineweaver-Burk plot analysis
[4] = target: T1, Amine oxidase [flavin-containing] A; test: Inhibition of human recombinant MAOA expressed in insect cells assessed as oxidation of kynuramine substrate at 5 uM up to 90 mins; conditions: 1.5 h
How it was run: (§1)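 Time course of kynuramine oxidation by recombinant human MAO-A at 37 °C in isotonic 0.1 M phosphate pH 7.4 with or without inhibitor. A second portion of substrate (150 μM kynuramine) was added at 90 min and fresh enzyme at 120 min, with product formation followed throughout.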

[5] = target: T1, Amine oxidase [flavin-containing] A; test: Time dependent inhibition of human recombinant MAOA expressed in insect cells using kynuramine as substrate at 5 uM preincubated up to 40 mins before kynuramine substrate addition
How it was run: (§2)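 Recombinant human MAO-A preincubated at 37 °C with inhibitor (2–5 μM) or buffer control for 0, 10, 20, 30 or 40 min before kynuramine (150 μM) was added. Activity read after 30 min as % of control, n = 3. Kitz–Wilson slope replot: Ki from reciprocal of x-intercept, kinact from reciprocal of y-intercept.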

[6] = target: T1, Amine oxidase [flavin-containing] A; test: Inhibition of human recombinant MAOA expressed in insect cells using kynuramine as substrate by Kitz-Wilson plot analysis; how it was run: as §2
[7] = target: T3, MAO-A (amine oxidase [flavin-containing] A) (Homo sapiens, UniProt P21397); test: Irreversible inhibition of human recombinant MAOA expressed in insect cells using kynuramine as substrate by Kitz-Wilson plot analysis; conditions: probe kynuramine; how it was run: as §2
T3 sequence (P21397 whole entry): T1 sequence (P21397 whole entry)

[8] = target: T1, Amine oxidase [flavin-containing] A; test: Inhibition of human recombinant MAOA expressed in insect cells assessed as formation of 4-hydroxyquinoline at 5 uM preincubated for 1 hr before kynuramine substrate measured after 12 hrs of dialysis
How it was run: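 MAO-A (0.005 mg/mL) in 0.1 M sodium phosphate pH 7.4 made isotonic with NaCl, preincubated 1 h at 37 °C without substrate with inhibitor (final volume 1 mL), then dialyzed overnight at 0 °C against 250 mL buffer. Activity in dialysate read as product formation at 310 nm with 150 μM kynuramine over 60 min at 37 °C. 4-Hydroxyquinoline quantified by calibration curve. Means ± SD, n = 3.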

[9] = target: T1, Amine oxidase [flavin-containing] A; test: Inhibition of human recombinant MAOA expressed in insect cells assessed as formation of 4-hydroxyquinoline at 5 uM preincubated for 1 hr before kynuramine substrate measured after 1 hr in presence of sodium borohydride
How it was run: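 MAO-A (0.005 mg/mL) preincubated 60 min at 37 °C with inhibitor in isotonic 0.1 M phosphate pH 7.4. NaBH4 (5 μL of 300 mM stock in water) then added and the mix held 15 min at 0 °C. It was dialyzed overnight at 0 °C, then read at 310 nm with 150 μM kynuramine over 60 min at 37 °C. Controls without inhibitor also got borohydride. n = 3.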

[10] = target: T1, Amine oxidase [flavin-containing] A; test: Inhibition of human recombinant MAOA expressed in insect cells assessed as oxidation of kynuramine substrate at 5 uM measured after additional substrate added after 90 mins incubation; conditions: 1.5 h; how it was run: as §1
[11] = target: T1, Amine oxidase [flavin-containing] A; test: Noncompetitive inhibition of human recombinant MAO-A assessed as dissociation constant for enzyme-inhibitor-substrate complex by Lineweaver-Burk plot analysis
[12] = target: T1, Amine oxidase [flavin-containing] A; test: Inhibition of human recombinant MAOA expressed in insect cells assessed as oxidation of kynuramine substrate at 5 uM measured after additional enzyme added after 120 mins incubation; conditions: 2 h; how it was run: as §1
[13] = target: T1, Amine oxidase [flavin-containing] A; test: Uncompetitive inhibition of human recombinant MAO-A assessed as dissociation constant for enzyme-inhibitor complex by Lineweaver-Burk plot analysis
How it was run: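 Human recombinant MAO-A (0.005 mg/mL) in 0.1 M sodium phosphate pH 7.4 made isotonic with NaCl, 37 °C, 30 min. Initial oxidation rates at four kynuramine levels (50–150 µM) without or with four inhibitor concentrations (range per compound, 5–1000 µM). Ki from Lineweaver–Burk plots and replots by linear regression; triplicate.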

[14] = target: T1, Amine oxidase [flavin-containing] A; test: Inhibition of human recombinant MAOA expressed in insect cells assessed as oxidation of kynuramine substrate at 500 uM up to 90 mins; conditions: 1.5 h
How it was run: (§3)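 Recombinant human MAO-A incubated with kynuramine, with or without inhibitor. Product formation followed over time. A second equivalent of substrate (150 µM kynuramine) added at 90 min and fresh enzyme added at 120 min.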

[15] = target: T1, Amine oxidase [flavin-containing] A; test: Inhibition of human recombinant MAOA expressed in insect cells using kynuramine as substrate at 50 uM preincubated up to 40 mins before kynuramine substrate addition measured after 30 mins; conditions: 0.5 h
How it was run: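 MAO-A preincubated at 37 °C in 0.1 M isotonic phosphate buffer pH 7.4 with inhibitor, or buffer control, for […]. Diluted 50-fold into buffer containing kynuramine, then incubated 30 min. Activity is % of control; mean ± SD, n = 3.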

[16] = target: T1, Amine oxidase [flavin-containing] A; test: Inhibition of human recombinant MAOA expressed in insect cells assessed as formation of 4-hydroxyquinoline at 500 uM preincubated for 1 hr before kynuramine substrate measured after 1 hr in presence of sodium borohydride
How it was run: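 MAO-A preincubated 60 min at 37 °C with inhibitor, no substrate. Then 5 µL of 300 mM NaBH4 added and held 15 min at 0 °C. Dialysed overnight at 0 °C against 0.1 M isotonic phosphate buffer pH 7.4. Residual activity: 4-hydroxyquinoline formation at 310 nm with 150 µM kynuramine, 60 min, 37 °C; n = 3.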

[17] = target: T1, Amine oxidase [flavin-containing] A; test: Inhibition of human recombinant MAOA expressed in insect cells assessed as oxidation of kynuramine substrate at 500 uM measured after additional substrate added after 90 mins incubation; conditions: 1.5 h; how it was run: as §3
Mus musculus [18] = test: Neurotoxicity in C57BL/6J mouse assessed as reduction of striatal tyrosine hydroxylase level at 25 mg/kg, sc after 72 hrs by ELISA; type: toxicity, organism-based; design: dose 25 mg/kg, route subcutaneous; conditions: in vivo
How it was run: (§4)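 Female C57BL/6J mice aged 3–4 months, single sc dose, 0.9% saline vehicle, killed 72 h post-dose. Striatum homogenised in hot 1% SDS. GFAP or TH measured by detergent-based sandwich ELISA.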

Mus musculus [19] = test: Neurotoxicity in C57BL/6J mouse assessed as increase of striatal GFAP level at 25 mg/kg, sc after 72 hrs by ELISA; type: toxicity, organism-based; design: dose 25 mg/kg, route subcutaneous; conditions: in vivo; how it was run: as §4
Mus musculus [20] = test: Neurotoxicity in C57BL/6J mouse assessed as effect on dopamine level at 25 mg/kg, sc by HPLC analysis; type: toxicity, organism-based; design: dose 25 mg/kg, route subcutaneous; conditions: in vivo
How it was run: (§5)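 Female C57BL/6J mice aged 3–4 months, single sc dose, 0.9% saline vehicle, killed 72 h later. Striata homogenised in ice-cold 0.2 M perchloric acid with dihydroxybenzylamine internal standard. Amines measured by C18 reverse-phase HPLC with electrochemical detection, mobile phase pH 3.0.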

Mus musculus [21] = test: Neurotoxicity in C57BL/6J mouse assessed as effect on serotonin level at 25 mg/kg, sc by HPLC analysis; type: toxicity, organism-based; design: dose 25 mg/kg, route subcutaneous; conditions: in vivo; how it was run: as §5
[22] = target: T1, Amine oxidase [flavin-containing] A; test: Inhibition of human recombinant MAOA expressed in insect cells assessed as oxidation of kynuramine substrate at 500 uM measured after additional enzyme added after 120 mins incubation; conditions: 2 h; how it was run: as §3
[23] = target: T1, Amine oxidase [flavin-containing] A; test: Inhibition of human recombinant MAOA expressed in insect cells assessed as oxidation of kynuramine substrate measured after additional substrate added after 90 mins incubation; conditions: 1.5 h

Clc1ccc(OCCCN2CC=CCC2)c(Cl)c1
IC50 [1]: 2.6 µM | IC50 [2]: 66.4 µM | Ratio IC50 (Homo sapiens): 25.4 | Ki [3]: 2.2 µM | inhibition (INH) [4]: Active | TDI [5]: Active | Ki [6]: 7.4 µM | kinact [7]: 0.002 s⁻¹ | inhibition (INH) [8]: Active | inhibition (INH) [9]: Active | inhibition (INH) [10]: Active | Ki [11]: 0.9 µM | inhibition (INH) [12]: Active

C1=CCN(CCc2ccccc2)CC1
IC50 [1]: 41.3 µM | IC50 [2]: 1180 µM | Ratio IC50 (Homo sapiens): 28.7 | IC50 [13]: 45.4 µM | Ki [13]: 9.2 µM | inhibition (INH) [14]: Active | inhibition (INH) [15]: Active | inhibition (INH) [16]: Not Active | inhibition (INH) [17]: Active | Activity (Mus musculus [18]): Non-toxic | Activity (Mus musculus [19]): Non-toxic | Activity (Mus musculus [20]): Non-toxic | Activity (Mus musculus [21]): Non-toxic | inhibition (INH) [22]: Active

COc1ccc(CCN2CC=CCC2)cc1OC
IC50 [1]: 111 µM | IC50 [2]: 1360 µM | Ratio IC50 (Homo sapiens): 12.3 | inhibition (INH) [23]: Not Active

C1=CCN(Cc2ccccc2)CC1
IC50 [1]: 157 µM | IC50 [2]: 6540 µM | Ratio IC50 (Homo sapiens): 41.6 | inhibition (INH) [23]: Not Active

Clc1ccc(CCN2CC=CCC2)c(Cl)c1
IC50 [1]: 6.1 µM | IC50 [2]: 67.2 µM | Ratio IC50 (Homo sapiens): 11.1 | inhibition (INH) [23]: Not Active

C1=CCN(CCCc2ccccc2)CC1
IC50 [1]: 86.1 µM | IC50 [2]: 812 µM | Ratio IC50 (Homo sapiens): 9.4 | inhibition (INH) [23]: Not Active
